Data from article PMC4567406 (Journal of medicinal chemistry, 2015).
“Also recorded” adds a separate entry of the source.

Columns and labels:
[1] = tested on: IDH1 mutated cancer cells; conditions: cited from earlier work
[2] = tested on: BT142 glioma cells with IDH1 R132H mutation; experiment: Proliferation of glioma stem-like cells; format: cell-based; conditions: 14 days
[3] = tested on: BXD-3752 glioma cells without an IDH1 mutation; experiment: Proliferation of glioma stem-like cells; format: cell-based; conditions: BXD-3752, no IDH1 mutation, 14 days
IDH1(R132H) [4] = target: T1, IDH1(R132H) (Homo sapiens, UniProt O75874, R132H); experiment: IDH1; format: biochemical; conditions: for Fold less active than compound 4: IDH1(R132H) Ki compared with compound 4
Summary of the method: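 E. coli-expressed, column-purified IDH1(R132H) (100 nM) in 50 mM HEPES pH 7.5 with 4 mM MgCl2, 100 µM NADPH and graded inhibitor. After 5 min preincubation, 1 mM α-KG was added to start the reaction. NADPH consumption was read at 340 nm every 30 s. IC50s came from dose-response fits. Ki was derived by Cheng-Prusoff (Km 0.965 mM), or by Morrison tight-binding fitting when IC50 <1 µM. Values are means of ≥3 independent runs.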

[5] = tested on: HT1080 cells (IDH1 R132C); experiment: D2HG production inhibition in HT1080 cells; format: cell-based, human; conditions: treated 2 days (48h)
Summary of the method: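 HT1080 cells (10^5/well) grown in DMEM with 10% dialyzed FBS and exposed to increasing test-compound concentrations for 48h. Culture medium was collected, diluted with MeOH and centrifuged (20,000 rpm, 3 min). D2HG in the supernatant was quantified by HPLC-MS.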

IDH1(R132H) [6] = target: T1, IDH1(R132H); experiment: Steady-state enzyme kinetic study; format: biochemical
[7] = tested on: HT1080 cells (IDH1 R132C); experiment: Histone lysine methylation levels, Western blot; format: cell-based, human; conditions: treated 4 days
Summary of the method: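 After 4 days of test-compound exposure, histones were extracted from treated and control HT1080 cells. Extracts were analysed by Western blot using antibodies to total human histone H3 and to specific methylated lysine marks.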

IDH1(R132H) [8] = target: T1, IDH1(R132H); experiment: Isothermal titration calorimetry; format: binding
[9] = IDH1(R132H) 100 μM without NADPH, 298K
[10] = IDH1(R132H) 100 μM without NADPH, 298K, pH 7.4

T1 sequence (O75874 whole entry R132H): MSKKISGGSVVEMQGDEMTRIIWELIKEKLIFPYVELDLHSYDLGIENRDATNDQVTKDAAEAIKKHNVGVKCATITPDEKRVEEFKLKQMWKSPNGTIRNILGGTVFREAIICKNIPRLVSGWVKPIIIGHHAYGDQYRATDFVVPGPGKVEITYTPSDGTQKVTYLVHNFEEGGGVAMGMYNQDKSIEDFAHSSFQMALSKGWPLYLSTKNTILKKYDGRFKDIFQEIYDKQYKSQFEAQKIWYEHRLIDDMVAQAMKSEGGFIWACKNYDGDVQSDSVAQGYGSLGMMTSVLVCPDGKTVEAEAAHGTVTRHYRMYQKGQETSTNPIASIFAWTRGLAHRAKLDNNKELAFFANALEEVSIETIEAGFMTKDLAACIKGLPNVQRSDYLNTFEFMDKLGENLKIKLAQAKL

Cc1ccccc1C(C(=O)NC1CCCCC1)N(C(=O)Cn1ccnc1C)c1cccc(F)c1 (stereo not shown) [Compound 1, reference compound]
Effect on proliferation of IDH1 mutated cancer cells [1]: can also inhibit proliferation | Effect on proliferation / neurosphere formation of glioma stem-like cells [2]: inhibited neurosphere formation; also recorded: can inhibit growth | Effect on proliferation / neurosphere formation of glioma stem-like cells [3]: did not affect neurosphere formation

O=C1C(=Cc2ccc(O)c(O)c2)NC(=S)N1Cc1ccccc1 [Compound 4, 3-benzyl-5-(3,4-dihydroxybenzylidene)-2-thiohydantoin]
Ki (IDH1(R132H) [4]): 4.7 µM

COc1ccc(/C=C2/NC(=S)N(c3ccccc3)C2=O)cc1OC [Compound 6]
Inhibitory activity against IDH1(R132H) in words (IDH1(R132H) [4]): inactive

COc1ccc(CN2C(=O)/C(=C\c3ccc(OC)c(OC)c3)NC2=S)cc1 [Compound 7]
Inhibitory activity against IDH1(R132H) in words (IDH1(R132H) [4]): inactive

O=C1/C(=C\c2ccc(O)c(O)c2)NC(=S)N1c1ccccc1 [Compound 8]
Fold less active than compound 4 (IDH1(R132H) [4]): ~ 3 fold

O=C1/C(=C\c2ccc(O)c(O)c2)NC(=S)N1Cc1ccc(O)cc1 [Compound 9]
Fold less active than compound 4 (IDH1(R132H) [4]): ~ 3 fold

O=C1/C(=C\c2cccnc2)NC(=S)N1Cc1ccccc1 [Compound 10]
Inhibitory activity against IDH1(R132H) in words (IDH1(R132H) [4]): inactive

COc1ccc(/C=C2/NC(=S)N(Cc3ccccc3)C2=O)cn1 [Compound 11]
Inhibitory activity against IDH1(R132H) in words (IDH1(R132H) [4]): inactive

CN1C(=O)/C(=C\c2ccc(=O)[nH]c2)NC1=S [Compound 16]
Effect on production of D2HG [5]: significantly reduced the production of D2HG; also recorded: significantly reduced amount of D2HG | Effect on proliferation / neurosphere formation of glioma stem-like cells [2]: inhibited neurosphere formation; also recorded: significantly inhibit proliferation | Effect on proliferation / neurosphere formation of glioma stem-like cells [3]: did not affect neurosphere formation; also recorded: did not have activity

O=C1NC(=S)N/C1=C/c1ccc(=O)[nH]c1 [Compound 18]
Effect on production of D2HG [5]: significantly reduced the production of D2HG; also recorded: significantly reduced amount of D2HG | Mode of action against the cofactor NADPH (IDH1(R132H) [6]; variable NADPH, Michaelis-Menten plot): noncompetitive | Mode of action against the substrate α-KG (IDH1(R132H) [6]; variable α-KG, Lineweaver-Burk plot): competitive | Effect on histone lysine methylation levels (H3K4me3, H3K4me2, H3K27me2, H4K20me2) [7]: significantly reduced methylation levels; also recorded: significantly reduce the methylation levels | Effect on proliferation / neurosphere formation of glioma stem-like cells [2]: inhibited neurosphere formation; also recorded: significantly inhibit proliferation | calculated ΔS of binding (IDH1(R132H) [8]; [9]): 95.0 J K^−1 mol^−1 | ΔG of binding (IDH1(R132H) [8]; [9]): -7.12 kcal/mol | Ka (affinity constant) (IDH1(R132H) [8]; [10]): 168000 M⁻¹ | ΔH of binding (IDH1(R132H) [8]; [10]): -0.359 kcal/mol | ΔH of binding (IDH1(R132H) [8]; IDH1(R132H) 133 μM in the presence of NADPH (300 μM)): -0.598 kcal/mol | Effect on proliferation / neurosphere formation of glioma stem-like cells [3]: did not affect neurosphere formation; also recorded: did not have activity

COc1ccc(/C=C2/NC(=S)N(CC(=O)O)C2=O)cn1 [Compound 19]
Inhibitory activity against IDH1(R132H) in words (IDH1(R132H) [4]): none of these compounds are active

O=C(O)CN1C(=O)/C(=C\c2ccc(=O)[nH]c2)NC1=S [Compound 20]
Effect on production of D2HG [5]: did not significantly reduce D2HG | Effect on histone lysine methylation levels (H3K4me3, H3K4me2, H3K27me2, H4K20me2) [7]: did not significantly affect histone methylation levels; also recorded: did not significantly reduce | Inhibitory activity against IDH1(R132H) in words (IDH1(R132H) [4]): none of these compounds are active

O=C1NC(=S)N/C1=C/c1ccnc(Br)c1 [Compound 32]
Inhibitory activity against IDH1(R132H) in words (IDH1(R132H) [4]): Loss of activity

COc1ccc(/C=C2/NC(=O)NC2=O)cn1 [Compound 37]
Inhibitory activity against IDH1(R132H) in words (IDH1(R132H) [4]): Complete loss of activity

O=C1NC(=O)/C(=C\c2ccc(=O)[nH]c2)N1 [Compound 38]
Inhibitory activity against IDH1(R132H) in words (IDH1(R132H) [4]): Complete loss of activity

NC1=N/C(=C/c2ccc(=O)[nH]c2)C(=O)N1 [Compound 39]
Inhibitory activity against IDH1(R132H) in words (IDH1(R132H) [4]): inactive

CSC1=N/C(=C/c2ccc(=O)[nH]c2)C(=O)N1 [Compound 40]
Inhibitory activity against IDH1(R132H) in words (IDH1(R132H) [4]): completely lose the inhibitory activity

CN1C(=O)/C(=C\c2ccc(=O)[nH]c2)N(C)C1=S [Compound 41]
Fold activity reduction compared to compound 16 (IDH1(R132H) [4]; IDH1(R132H) Ki compared with compound 16): 22 fold
